{"source": "ChEMBL document CHEMBL2021780", "about": "“Antineoplastic agents. 548. Synthesis of iodo- and diiodocombstatin phosphate prodrugs” (J Nat Prod, 2012)", "key": {"HUVEC [1]": {"system": "HUVEC", "test": "Antiangiogenic activity in HUVEC assessed as reduction of cord length at 0.001 ug/ml after 24 hrs by matrigel assay relative to control", "format": "functional", "details": "Homo sapiens", "summary_of_the_method": "(§1)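 Commercial HUVECs grown in EGM-2 were seeded at 2 × 10⁵ cells/mL onto Matrigel, which had been polymerized 15 min at rt and then 30 min at 37 °C, per NCI DTP protocol. Compound was added and cells were incubated 24 h, then imaged by inverted microscopy. Cord length and junction number were scored against untreated control on a scale from − (none) to +++ (same as control), with ++ = 50% of control.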"}, "HUVEC [2]": {"system": "HUVEC", "test": "Antiangiogenic activity in HUVEC assessed as reduction of cord length at 0.1 ug/ml after 24 hrs by matrigel assay relative to control", "format": "functional, cell-based", "details": "Homo sapiens", "summary_of_the_method": "as §1"}, "HUVEC [3]": {"system": "HUVEC", "test": "Antiangiogenic activity in HUVEC assessed as reduction of cord length at 1 ug/ml after 24 hrs by matrigel assay relative to control", "format": "functional, cell-based", "details": "Homo sapiens", "summary_of_the_method": "as §1"}, "HUVEC [4]": {"system": "HUVEC", "test": "Antiangiogenic activity in HUVEC assessed as reduction of number of junctions at 0.001 ug/ml after 24 hrs by matrigel assay relative to control", "format": "functional", "details": "Homo sapiens", "summary_of_the_method": "as §1"}, "HUVEC [5]": {"system": "HUVEC", "test": "Antiangiogenic activity in HUVEC assessed as reduction of number of junctions at 0.1 ug/ml after 24 hrs by matrigel assay relative to control", "format": "functional, cell-based", "details": "Homo sapiens", "summary_of_the_method": "as §1"}, "HUVEC [6]": {"system": "HUVEC", "test": "Antiangiogenic activity in HUVEC assessed as reduction of number of junctions at 1 ug/ml after 24 hrs by matrigel assay relative to control", "format": "functional, cell-based", "details": "Homo sapiens", "summary_of_the_method": "as §1"}, "P388": {"system": "P388", "test": "Growth inhibition of mouse P388 cells after 48 hrs by Z1 Beckman/Coulter particle counter analysis", "format": "functional", "details": "P388, 48 h, read-out: ED50 (the source's name)", "summary_of_the_method": "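Mouse P388 leukemia cells were incubated 24 h in 10% horse serum/Fisher medium, then exposed 48 h to serial compound dilutions. ED50 was calculated from cell counts on a Coulter Z1 particle counter.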"}, "BXPC-3": {"system": "BXPC-3", "test": "Growth inhibition of human BxPC3 cells after 48 hrs by sulforhodamine B assay", "format": "functional", "details": "BXPC-3, 48 h", "summary_of_the_method": "(§2)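 NCI sulforhodamine B assay. Cells were seeded in 5% FBS/RPMI-1640 and incubated 24 h. Serial compound dilutions were then added for 48 h. Cells were fixed with trichloroacetic acid, stained with SRB and read by microplate reader. GI50 is the concentration giving 50% reduction in net protein increase, calculated from optical density data.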"}, "MCF7": {"system": "MCF7", "test": "Growth inhibition of human MCF7 cells after 48 hrs by sulforhodamine B assay", "format": "functional", "details": "MCF7, 48 h", "summary_of_the_method": "as §2"}, "SF-268": {"system": "SF-268", "test": "Growth inhibition of human SF268 cells after 48 hrs by sulforhodamine B assay", "format": "functional", "details": "SF-268, 48 h", "summary_of_the_method": "as §2"}, "NCI-H460": {"system": "NCI-H460", "test": "Growth inhibition of human NCI-H460 cells after 48 hrs by sulforhodamine B assay", "format": "functional", "details": "NCI-H460, 48 h", "summary_of_the_method": "as §2"}, "KM-20L2": {"system": "KM-20L2", "test": "Growth inhibition of human KM20L2 cells after 48 hrs by sulforhodamine B assay", "format": "functional", "details": "KM-20L2, 48 h", "summary_of_the_method": "as §2"}, "DU-145": {"system": "DU-145", "test": "Growth inhibition of human DU145 cells after 48 hrs by sulforhodamine B assay", "format": "functional", "details": "DU-145, 48 h", "summary_of_the_method": "as §2"}, "[7]": {"test": "Growth inhibition of human KAT4 cells after 48 hrs by sulforhodamine B assay", "format": "functional", "details": "KAT-4, 48 h"}, "SW-1736": {"system": "SW-1736", "test": "Growth inhibition of human SW1736 cells after 48 hrs by sulforhodamine B assay", "format": "functional", "details": "SW-1736, 48 h"}, "HUVEC [8]": {"system": "HUVEC", "test": "Antiangiogenic activity in HUVEC assessed as cell growth inhibition after 48 hrs by sulforhodamine B assay", "format": "functional, cell-based", "details": "Homo sapiens", "summary_of_the_method": "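HUVECs were grown in EGM-2 medium and tested with the standard SRB growth assay following NCI Developmental Therapeutics Program Matrigel antiangiogenesis protocols. IC50 (concentration causing 50% inhibition) was calculated from plotted data.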"}, "HUVEC [9]": {"system": "HUVEC", "test": "Antiangiogenic activity in HUVEC assessed as reduction of cord length at 0.01 ug/ml after 24 hrs by matrigel assay relative to control", "format": "functional", "details": "Homo sapiens", "summary_of_the_method": "as §1"}, "HUVEC [10]": {"system": "HUVEC", "test": "Antiangiogenic activity in HUVEC assessed as reduction of cord length at 0.0001 ug/ml after 24 hrs by matrigel assay relative to control", "format": "functional", "details": "Homo sapiens", "summary_of_the_method": "(§3)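 Matrigel was polymerised in wells (15 min rt, then 30 min 37 °C). HUVECs (2 × 10⁵ cells/mL) were added with compound and incubated 24 h, then imaged by inverted microscope. Cord length and junction number were scored semi-quantitatively versus untreated control (− none to +++ same as control).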"}, "HUVEC [11]": {"system": "HUVEC", "test": "Antiangiogenic activity in HUVEC assessed as reduction of number of junctions at 0.01 ug/ml after 24 hrs by matrigel assay relative to control", "format": "functional", "details": "Homo sapiens", "summary_of_the_method": "as §1"}, "HUVEC [12]": {"system": "HUVEC", "test": "Antiangiogenic activity in HUVEC assessed as reduction of number of junctions at 0.0001 ug/ml after 24 hrs by matrigel assay relative to control", "format": "functional", "details": "Homo sapiens", "summary_of_the_method": "as §3"}, "HUVEC [13]": {"system": "HUVEC", "test": "Antiangiogenic activity in HUVEC assessed as cell growth at 0.01 ug/ml after 24 hrs by sulforhodamine B assay relative to control", "format": "functional, Homo sapiens", "details": "Homo sapiens, HUVEC, 24 h; read-out: Activity"}, "HUVEC [14]": {"system": "HUVEC", "test": "Antiangiogenic activity in HUVEC assessed as cell growth at 0.001 ug/ml after 24 hrs by sulforhodamine B assay relative to control", "format": "functional, Homo sapiens", "details": "Homo sapiens, HUVEC, 24 h; read-out: Activity"}, "HUVEC [15]": {"system": "HUVEC", "test": "Antiangiogenic activity in HUVEC assessed as cell growth at 0.0001 ug/ml after 24 hrs by sulforhodamine B assay relative to control", "format": "functional, Homo sapiens", "details": "Homo sapiens, HUVEC, 24 h; read-out: Activity"}, "HUVEC [16]": {"system": "HUVEC", "test": "Antiangiogenic activity in HUVEC assessed as cell growth at 0.00001 ug/ml after 24 hrs by sulforhodamine B assay relative to control", "format": "functional", "details": "Homo sapiens, read-out: Activity"}, "[17]": {"test": "Inhibition of purified tubulin assembly after 20 mins", "summary_of_the_method": "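Purified tubulin at 10 μM in 0.8 M monosodium glutamate (pH 6.6), 0.4 mM GTP and 4% (v/v) DMSO, with varying compound concentrations. Extent of assembly was measured after 20 min at 30 °C.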"}, "[18]": {"test": "Displacement of [3H]colchicine from tubulin at 1 uM after 10 mins", "summary_of_the_method": "(§4)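 [³H]colchicine binding: 1.0 μM tubulin with 5.0 μM [³H]colchicine and compound, incubated 10 min at 37 °C. The tubulin–colchicine complex was separated from unbound label by retention on DEAE-cellulose filters. Result is inhibition of radiolabel binding.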"}, "[19]": {"test": "Displacement of [3H]colchicine from tubulin at 10 uM after 10 mins", "summary_of_the_method": "as §4"}, "Micrococcus luteus": {"system": "Micrococcus luteus", "test": "Antibacterial activity against Micrococcus luteus Presque Isle 456 by broth microdilution method", "format": "functional", "summary_of_the_method": "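Broth microdilution per NCCLS bacterial (M7-A5) and yeast standards. Compounds were reconstituted in sterile DMSO and diluted in the appropriate medium just before testing. MIC is the lowest concentration giving complete inhibition of visible growth (optically clear). Assays were repeated on separate days.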"}, "HUVEC [20]": {"system": "HUVEC", "test": "Antiangiogenic activity in HUVEC assessed as reduction of cord length at 0.00001 ug/ml after 24 hrs by matrigel assay relative to control", "format": "functional, cell-based", "details": "Homo sapiens", "summary_of_the_method": "as §1"}, "HUVEC [21]": {"system": "HUVEC", "test": "Antiangiogenic activity in HUVEC assessed as reduction of number of junctions at 0.00001 ug/ml after 24 hrs by matrigel assay relative to control", "format": "functional, cell-based", "details": "Homo sapiens", "summary_of_the_method": "as §1"}}, "note": "Activity calls are given as the source filed them. The calls are words filed in the database; no cut-off is given here.", "data": [{"smiles": "COc1ccc(/C=C\\c2cc(I)c(OC)c(I)c2)cc1OP(=O)(O)O", "values": [{"measurement": "Activity", "setting": "HUVEC [1]", "result": "inactive"}, {"measurement": "Activity", "setting": "HUVEC [2]", "result": "Active"}, {"measurement": "Activity", "setting": "HUVEC [3]", "result": "Active"}, {"measurement": "Activity", "setting": "HUVEC [4]", "result": "inactive"}, {"measurement": "Activity", "setting": "HUVEC [5]", "result": "Active"}, {"measurement": "Activity", "setting": "HUVEC [6]", "result": "Active"}]}, {"smiles": "COc1ccc(/C=C\\c2cc(I)c(OC)c(I)c2)cc1O", "values": [{"measurement": "EC50", "setting": "P388", "result": 2.8, "unit": "ng/mL"}, {"measurement": "GI50", "setting": "BXPC-3", "result": 38, "unit": "ng/mL"}, {"measurement": "GI50", "setting": "MCF7", "result": 2.7, "unit": "ng/mL"}, {"measurement": "GI50", "setting": "SF-268", "result": 3.6, "unit": "ng/mL"}, {"measurement": "GI50", "setting": "NCI-H460", "result": 3.4, "unit": "ng/mL"}, {"measurement": "GI50", "setting": "KM-20L2", "result": 150, "unit": "ng/mL"}, {"measurement": "GI50", "setting": "DU-145", "result": 2.1, "unit": "ng/mL"}, {"measurement": "GI50", "setting": "[7]", "result": 39, "unit": "ng/mL"}, {"measurement": "GI50", "setting": "SW-1736", "result": 1200, "unit": "ng/mL"}, {"measurement": "IC50", "setting": "HUVEC [8]", "result": 0.28, "unit": "ng/mL"}, {"measurement": "Activity", "setting": "HUVEC [9]", "result": "Active"}, {"measurement": "Activity", "setting": "HUVEC [1]", "result": "Active"}, {"measurement": "Activity", "setting": "HUVEC [10]", "result": "inactive"}, {"measurement": "Activity", "setting": "HUVEC [11]", "result": "Active"}, {"measurement": "Activity", "setting": "HUVEC [4]", "result": "Active"}, {"measurement": "Activity", "setting": "HUVEC [12]", "result": "inactive"}, {"measurement": "growth at 0.01 µg/mL", "setting": "HUVEC [13]", "result": 4, "unit": "%"}, {"measurement": "growth at 0.001 µg/mL", "setting": "HUVEC [14]", "result": 8, "unit": "%"}, {"measurement": "growth at 0.0001 µg/mL", "setting": "HUVEC [15]", "result": 84, "unit": "%"}, {"measurement": "growth at 10 pg/mL", "setting": "HUVEC [16]", "result": 87, "unit": "%"}, {"measurement": "IC50", "setting": "[17]", "result": 1500, "unit": "nM"}, {"measurement": "inhibition", "setting": "[18]", "result": 95, "unit": "%"}, {"measurement": "inhibition", "setting": "[19]", "result": 100, "unit": "%"}, {"measurement": "MIC", "setting": "Micrococcus luteus", "result": 4000, "unit": "ng/mL"}]}, {"smiles": "COc1ccc(/C=C\\c2cc(I)c(OC)c(OC)c2)cc1OP(=O)(O)O", "values": [{"measurement": "Activity", "setting": "HUVEC [9]", "result": "Active"}, {"measurement": "Activity", "setting": "HUVEC [1]", "result": "Active"}, {"measurement": "Activity", "setting": "HUVEC [10]", "result": "inactive"}, {"measurement": "Activity", "setting": "HUVEC [20]", "result": "inactive"}, {"measurement": "Activity", "setting": "HUVEC [2]", "result": "Active"}, {"measurement": "Activity", "setting": "HUVEC [11]", "result": "Active"}, {"measurement": "Activity", "setting": "HUVEC [4]", "result": "Active"}, {"measurement": "Activity", "setting": "HUVEC [12]", "result": "inactive"}, {"measurement": "Activity", "setting": "HUVEC [21]", "result": "inactive"}, {"measurement": "Activity", "setting": "HUVEC [5]", "result": "Active"}]}]}
